Results from ChEMBL document CHEMBL1221395, “Synthesis, anticancer activity and mitochondrial mediated apoptosis inducing ability of 2,5-diaryloxadiazole-pyrrolobenzodiazepine conjugates” (Bioorg Med Chem, 2010).
One block for each compound: values may come before it. Activity calls are given as the source filed them. The calls are words filed in the database; no cut-off is given here.

Legend:
A-375 [1] = assay: Antitumor activity against human A375 cells assessed as upregulation of p53 protein level at 4 uM after 24 hrs by Western blotting; format: functional, cell-based
Outline: (§1)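 A375 cells treated at 4 µM for 24 h. Lysates cleared at 12,000 rpm for 10 min, and protein quantified by Bradford. 30 µg per lane run on 12% SDS-PAGE and transferred to PVDF. Blocked 2 h in TBST with 5% blocking powder. Primary antibody overnight at 4 °C, HRP secondary (1:2000) 1 h at room temperature. β-actin used as loading control; untreated cells as control.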

A549 = assay: Cytotoxicity against human A549 cells after 24 hrs by WST-1 assay; format: functional; details: A549, 24 h
Calf thymus DNA = assay: Binding affinity to calf thymus DNA assessed as change in melting temperature after 18 hrs; format: nucleic-acid assay; details: Bos taurus
Outline: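 Thermal melting with duplex CT-DNA (100 µM in phosphate) and ligand (20 µM), added from methanol stock, [PBD]/[DNA] 1:5, in 10 mM sodium phosphate + 1 mM EDTA, pH 7.00; incubated at 37 °C for 18 h. A260 monitored while heating at 1 °C/min over 40–90 °C. Tm taken from d(A260)/dT maxima, corrected for methanol; ΔTm = Tm(DNA+ligand) − Tm(DNA alone); at least three determinations.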

PC-3 = assay: Cytotoxicity against human PC3 cells after 24 hrs by WST-1 assay; format: functional; details: PC-3, 24 h
[2] = Cytotoxicity against human Gurav cells after 24 hrs by WST-1 assay; format: functional
HOP-62 = assay: Cytotoxicity against human HOP62 cells after 24 hrs by WST-1 assay; format: functional; details: HOP-62, 24 h
[3] = Lipophilicity, log P of the compound; format: physicochemical; details: octanol/water
A-375 [4] = assay: Antitumor activity against human A375 cells assessed as upregulation of p21 protein level at 4 uM after 24 hrs by Western blotting; format: functional, cell-based; outline: as §1
A-375 [5] = assay: Antitumor activity against human A375 cells assessed as upregulation of pRb protein level at 4 uM after 24 hrs by Western blotting; format: functional, cell-based; outline: as §1
A-375 [6] = assay: Induction of apoptosis in human A375 cells assessed as increase in Bax protein level at 4 uM after 24 hrs by Western blotting; format: functional, cell-based; outline: as §1
A-375 [7] = assay: Induction of apoptosis in human A375 cells assessed as increase in cytochrome C protein level at 4 uM after 24 hrs by Western blotting; format: functional, cell-based; outline: as §1
A-375 [8] = assay: Induction of apoptosis in human A375 cells assessed as increase in PARP protein level at 4 uM after 24 hrs by Western blotting; format: functional, cell-based; outline: as §1
A-375 [9] = assay: Induction of apoptosis in human A375 cells assessed as increase in Caspase 3 activation at 4 uM after 24 hrs by fluorimetry; format: functional, cell-based
Outline: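 A375 cells exposed to 4 µM compound. Cell lysate incubated with DEVD-AFC substrate, with or without DEVD-CHO inhibitor, at 37 °C for 1 h in a fluorescent caspase-3 kit. Fluorescence read at excitation 400 nm, emission 505 nm.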

[10] = Cytotoxicity against human DWD cells by SRB assay
A2780 [11] = assay: Cytotoxicity against human A2780 cells by SRB assay
ZR-75-1 = assay: Cytotoxicity against human ZR-75-1 cells by SRB assay
KB [12] = assay: Cytotoxicity against human KB cells after 24 hrs by SRB assay
MCF7 = assay: Cytotoxicity against human MCF7 cells by sulforhodamine B assay
SiHa = assay: Cytotoxicity against human SiHa cells after 24 hrs by SRB assay
COLO 205 = assay: Cytotoxicity against human COLO205 cells after 24 hrs by SRB assay; details: COLO 205, 24 h
A-375 [13] = assay: Cell cycle arrest in human A375 cells assessed as accumulation at S phase after 24 hrs by FACS flow cytometry; design: concentration or dose not given beside the values
A-375 [14] = assay: Cell cycle arrest in human A375 cells assessed as accumulation at G1 phase after 24 hrs by FACS flow cytometry; design: concentration or dose not given beside the values
A-375 [15] = assay: Cell cycle arrest in human A375 cells assessed as accumulation at G2/M phase after 24 hrs by FACS flow cytometry; design: concentration or dose not given beside the values
A-375 [16] = assay: Cell cycle arrest in human A375 cells assessed as accumulation at Sub-G1 phase after 24 hrs by FACS flow cytometry; design: concentration or dose not given beside the values
A2780 [17] = assay: Cytotoxicity against human A2780 cells after 24 hrs by WST-1 assay; format: functional; details: A2780, 24 h
KB [18] = assay: Cytotoxicity against human KB cells after 24 hrs by WST-1 assay; format: functional
KB [19] = assay: Cytotoxicity against human KB cells by SRB assay
[20] = Cytotoxicity against human DWD cells after 24 hrs by SRB assay

Compound: COc1ccc(-c2nnc(-c3ccc(C(F)(F)F)cc3)o2)cc1OCCCOc1cc2c(cc1OC)C(=O)N1CCC[C@H]1C=N2
Activity (A-375 [1]): Active
GI50 (A549): < 100 nM
ΔTm (Calf thymus DNA): 4 °C
GI50 (PC-3): 140 nM
GI50 [2]: < 100 nM
GI50 (HOP-62): < 100 nM
logP [3]: 5.07
Activity (A-375 [4]): Active
Activity (A-375 [5]): Active
Activity (A-375 [6]): Active
Activity (A-375 [7]): Active
Activity (A-375 [8]): Active
Activity (A-375 [9]): Active
GI50 [10]: 110 nM
GI50 (A2780 [11]): < 100 nM
GI50 (ZR-75-1): 110 nM
GI50 (KB [12]): < 100 nM
GI50 (MCF7): 110 nM
GI50 (SiHa): < 100 nM
GI50 (COLO 205): < 100 nM
Activity (A-375 [13]): 7.51%
Activity (A-375 [14]): 72.28%
Activity (A-375 [15]): 2.26%
Activity (A-375 [16]): 17.93%

Compound: COc1cc2c(cc1O)N=C[C@@H]1CCCN1C2=O
GI50 (A549): 160 nM
GI50 (PC-3): 200 nM
GI50 [2]: 160 nM
GI50 (HOP-62): 150 nM
GI50 (A2780 [17]): 140 nM
GI50 (KB [18]): 170 nM
logP [3]: 0.88
GI50 (MCF7): 170 nM
GI50 (SiHa): 170 nM
GI50 (COLO 205): 110 nM
Activity (A-375 [13]): 8.02%
Activity (A-375 [14]): 73.66%
Activity (A-375 [15]): 2.98%
Activity (A-375 [16]): 15.33%

Compound: COc1cccc2c1C(=O)c1c(O)c3c(c(O)c1C2=O)C[C@@](O)(C(=O)CO)C[C@@H]3O[C@H]1C[C@H](N)[C@H](O)[C@H](C)O1 [DOXORUBICIN]
GI50 [2]: 170 nM
GI50 (HOP-62): 140 nM
GI50 (KB [19]): 170 nM
GI50 (A2780 [11]): 160 nM
GI50 [20]: 100 nM
GI50 (MCF7): 170 nM
GI50 (SiHa): 170 nM
GI50 (COLO 205): 140 nM

Second part, led by results:

ΔTm (Calf thymus DNA): 1.9 °C
logP [3]: 3.76
Compound: COc1ccc(-c2nnc(-c3cc(OC)c(OC)c(OC)c3)o2)cc1OCCCOc1cc2c(cc1OC)C(=O)N1CCC[C@H]1C=N2
GI50 (A549): 110 nM
GI50 (PC-3): 140 nM
GI50 [2]: 140 nM
GI50 (HOP-62): 170 nM
GI50 [10]: < 100 nM
GI50 (A2780 [11]): 140 nM
GI50 (ZR-75-1): 120 nM
GI50 (KB [12]): 140 nM
GI50 (MCF7): < 100 nM
GI50 (SiHa): 180 nM
GI50 (COLO 205): < 100 nM

ΔTm (Calf thymus DNA): 2.3 °C
logP [3]: 4.28
Compound: COc1ccc(-c2nnc(-c3ccc(OC)c(OCCCCOc4cc5c(cc4OC)C(=O)N4CCC[C@H]4C=N5)c3)o2)cc1OC
GI50 (A549): < 100 nM
GI50 (PC-3): 130 nM
GI50 [2]: < 100 nM
GI50 (HOP-62): 130 nM
GI50 [10]: < 100 nM
GI50 (A2780 [11]): < 100 nM
GI50 (ZR-75-1): 120 nM
GI50 (KB [12]): 110 nM
GI50 (MCF7): < 100 nM
GI50 (SiHa): 130 nM
GI50 (COLO 205): < 100 nM

ΔTm (Calf thymus DNA): 2.5 °C
logP [3]: 4.78
Compound: COc1ccc(-c2nnc(-c3ccc(F)cc3)o2)cc1OCCCCOc1cc2c(cc1OC)C(=O)N1CCC[C@H]1C=N2
GI50 (A549): 290 nM
GI50 (PC-3): 170 nM
GI50 [2]: 100 nM
GI50 (HOP-62): 150 nM
GI50 [10]: 130 nM
GI50 (A2780 [11]): < 100 nM
GI50 (ZR-75-1): 170 nM
GI50 (KB [12]): < 100 nM
GI50 (MCF7): 160 nM
GI50 (SiHa): < 100 nM
GI50 (COLO 205): 150 nM
